Assay results reported in ChEMBL document CHEMBL1828559, “Synthesis and characterization of high-affinity 4,4-difluoro-4-bora-3a,4a-diaza-s-indacene-labeled fluorescent ligands for human β-adrenoceptors” (J Med Chem, 2011).
Active and inactive are the calls of the source. The rule behind the calls is not given here.

Columns and labels:
[1] = biological target: T1, Beta-3 adrenergic receptor (Homo sapiens, UniProt P13945); experiment: Displacement of [3H]-CGP 12177 from human beta-3 adrenergic receptor expressed in CHOK1 cells; format: cell-based, CHO-K1
Target sequence in this assay (P13945 whole entry): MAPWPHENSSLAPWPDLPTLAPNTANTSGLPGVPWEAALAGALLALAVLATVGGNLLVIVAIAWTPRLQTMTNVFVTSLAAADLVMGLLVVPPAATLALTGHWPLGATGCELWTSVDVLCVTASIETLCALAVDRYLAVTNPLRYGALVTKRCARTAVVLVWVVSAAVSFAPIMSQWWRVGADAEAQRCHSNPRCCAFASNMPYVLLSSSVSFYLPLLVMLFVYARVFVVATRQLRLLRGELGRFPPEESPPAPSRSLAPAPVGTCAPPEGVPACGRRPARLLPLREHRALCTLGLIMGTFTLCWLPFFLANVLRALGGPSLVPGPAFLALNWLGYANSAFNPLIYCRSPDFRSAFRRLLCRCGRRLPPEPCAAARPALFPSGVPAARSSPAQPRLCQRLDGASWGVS

[2] = biological target: T2, Beta-1 adrenergic receptor (Homo sapiens, UniProt P08588); experiment: Antagonist activity at human beta-1 adrenergic receptor site 1 expressed in cimeterol-stimulated CHO-K1 cells assessed as CRE-SPAP level by […]; format: functional, cell-based
[3] = biological target: T1, Beta-3 adrenergic receptor; experiment: Antagonist activity at human beta-3 adrenergic receptor expressed in fenoterol-stimulated CHOK1 cells assessed as CRE-SPAP level by […]; format: functional, cell-based, CHO-K1
Procedure, shortened: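 CHO-K1 cells stably co-expressing human β3-AR (790 fmol/mg protein) and a six-CRE SPAP reporter, grown to confluence. Fenoterol was the stimulating agonist. SPAP secreted into the medium was measured 5–6 h after agonist addition. Fixed antagonist concentrations of 10, 100 or 1000 nM were used. The Stephenson partial-agonist method was used where partial agonism occurred.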
Target sequence in this assay (P13945 whole entry): as above

[4] = biological target: T3, Beta-2 adrenergic receptor (Homo sapiens, UniProt P07550); experiment: Displacement of [3H]-CGP 12177 from human beta-2 adrenergic receptor expressed in CHOK1 cells; format: cell-based, CHO-K1
Target sequence in this assay (P07550 whole entry): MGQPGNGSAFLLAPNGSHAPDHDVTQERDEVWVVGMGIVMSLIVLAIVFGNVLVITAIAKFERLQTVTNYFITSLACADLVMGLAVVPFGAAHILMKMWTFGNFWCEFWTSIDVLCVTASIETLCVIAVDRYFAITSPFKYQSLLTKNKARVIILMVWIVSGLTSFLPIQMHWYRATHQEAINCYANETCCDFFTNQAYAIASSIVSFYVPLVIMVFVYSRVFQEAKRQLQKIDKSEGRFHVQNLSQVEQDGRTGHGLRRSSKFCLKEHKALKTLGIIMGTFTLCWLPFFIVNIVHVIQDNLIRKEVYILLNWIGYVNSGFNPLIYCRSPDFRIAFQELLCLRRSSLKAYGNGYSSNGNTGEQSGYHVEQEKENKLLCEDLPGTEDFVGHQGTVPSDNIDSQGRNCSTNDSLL

[5] = biological target: T2, Beta-1 adrenergic receptor; experiment: biochemical
[6] = biological target: T3, Beta-2 adrenergic receptor; experiment: Antagonist activity at human beta-2 adrenergic receptor expressed in salbutamol-stimulated CHO-K1 cells assessed as CRE-SPAP level by […]; format: functional, cell-based
Target sequence in this assay (P07550 whole entry): as above

[7] = biological target: T2, Beta-1 adrenergic receptor; experiment: Antagonist activity at human beta-1 adrenergic receptor site 2 expressed in CGP 12177-stimulated CHO-K1 cells assessed as CRE-SPAP level by […]
[8] = biological target: T3, Beta-2 adrenergic receptor; experiment: Binding affinity to human beta-2 adrenergic receptor expressed in CHOK1 cells at 3 nM preincubated with 1 to 100 nM beta-2 adrenergic receptor antagonist ICI 118551 for 30 mins measured after 18 hrs by confocal imaging; format: cell-based; conditions: CHO-K1
Procedure, shortened: (§1)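 Live confocal imaging at room temperature in HEPES-buffered saline. CHO-K1 cells expressing human β2-AR were grown at least 18 h to 80–100% confluence. Where used, antagonists (ICI 118551 1–100 nM; CGP 20712A) were preincubated for 30 min, then 3 nM fluorescent ligand was added for 10 min. Imaging was done in its continued presence, with 633 nm excitation and emission through a 650 nm long-pass filter. Control CHO-K1 cells lacked the receptor.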
Target sequence in this assay (P07550 whole entry, looked up): as the sequence (P07550 whole entry) above

[9] = biological target: T3, Beta-2 adrenergic receptor; experiment: Binding affinity to human beta-2 adrenergic receptor expressed in CHOK1 cells at 3 nM after 18 hrs by confocal imaging; format: cell-based; conditions: CHO-K1; procedure, shortened: as §1
Target sequence in this assay (P07550 whole entry, looked up): as the sequence (P07550 whole entry) above

[10] = biological target: T3, Beta-2 adrenergic receptor; experiment: Binding affinity to human beta-2 adrenergic receptor expressed in CHOK1 cells at 3 nM preincubated with > 10 uM beta-1 adrenergic receptor antagonist CGP 20712A for 30 mins measured after 18 hrs by confocal imaging; format: cell-based; conditions: CHO-K1; procedure, shortened: as §1
Target sequence in this assay (P07550 whole entry, looked up): as the sequence (P07550 whole entry) above

[11] = biological target: T1, Beta-3 adrenergic receptor; experiment: Partial agonist activity at human beta-3 adrenergic receptor expressed in CHOK1 cells assessed as CRE-SPAP production at 1 uM by […] relative to 10 uM isoprenaline; format: functional, cell-based; conditions: CHO-K1
Procedure, shortened: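 CHO-K1 cells co-expressing human β3-AR and a CRE-SPAP reporter. SPAP secretion was measured 5–6 h after ligand addition. The response to 1 μM ligand alone is expressed as a percentage of the response to 10 μM isoprenaline within the same experiment. Values are mean ± SE of n separate experiments.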
Target sequence in this assay (P13945 whole entry, looked up): as the sequence (P13945 whole entry) above

T2 sequence (P08588 whole entry): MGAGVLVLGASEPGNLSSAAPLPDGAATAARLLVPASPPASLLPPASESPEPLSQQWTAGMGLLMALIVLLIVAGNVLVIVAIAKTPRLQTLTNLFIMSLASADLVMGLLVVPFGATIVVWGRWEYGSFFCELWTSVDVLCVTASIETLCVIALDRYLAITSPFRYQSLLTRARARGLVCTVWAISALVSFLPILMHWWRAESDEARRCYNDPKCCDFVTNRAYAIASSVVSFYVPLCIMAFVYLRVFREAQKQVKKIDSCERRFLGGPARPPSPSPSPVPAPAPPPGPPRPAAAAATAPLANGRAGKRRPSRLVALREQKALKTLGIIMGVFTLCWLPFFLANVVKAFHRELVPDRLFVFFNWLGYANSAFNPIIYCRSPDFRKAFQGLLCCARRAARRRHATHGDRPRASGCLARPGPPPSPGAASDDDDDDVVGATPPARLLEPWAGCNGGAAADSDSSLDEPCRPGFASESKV

Structure (SMILES) | Kd [1] [nM] | Kd [2] [nM] | Kd [3] [nM] | Kd [4] [nM] | Kd [5] [nM] | Kd [6] [nM] | Kd [7] [nM] | Activity [8] | Activity [9] | Activity [10] | Activity [11] [%]
O=C(CCCCCNC(=O)COc1ccc(/C=C/c2ccc3n2[B-](F)(F)[N+]2=C(c4cccs4)C=CC2=C3)cc1)NCCNC[C@H](O)COc1cccc2ccccc12 | 44.7 | 8.32 | 26.3 | 1.38 | 36.3 | 0.427 | 91.2 | – | – | – | –
O=C(CCCCCNC(=O)COc1ccc(/C=C/c2ccc3n2[B-](F)(F)[N+]2=C(c4cccs4)C=CC2=C3)cc1)NCCCCNC[C@H](O)COc1cccc2ccccc12 | 123 | 13.5 | 151 | 0.724 | 33.1 | 0.275 | 182 | – | – | – | –
O=C(CCCCCNC(=O)COc1ccc(/C=C/c2ccc3n2[B-](F)(F)[N+]2=C(c4cccs4)C=CC2=C3)cc1)NCCCCCCCCNC[C@H](O)COc1cccc2ccccc12 | 67.6 | 52.5 | 141 | 7.08 | 186 | 1.74 | 794 | – | – | – | –
O=C(CCCCCNC(=O)COc1ccc(/C=C/c2ccc3n2[B-](F)(F)[N+]2=C(c4cccs4)C=CC2=C3)cc1)NCCOCCOCCNC[C@H](O)COc1cccc2ccccc12 | 81.3 | 3.47 | 107 | 0.617 | 17.4 | 0.295 | 67.6 | inactive | inactive | inactive | –
C=CCc1ccccc1OC[C@@H](O)CNCCNC(=O)CCCCCNC(=O)COc1ccc(/C=C/c2ccc3n2[B-](F)(F)[N+]2=C(c4cccs4)C=CC2=C3)cc1 | 69.2 | 46.8 | 41.7 | 2.88 | 91.2 | 1.82 | 74.1 | – | – | – | 56.6
C=CCc1ccccc1OC[C@@H](O)CNCCOCCOCCNC(=O)CCCCCNC(=O)COc1ccc(/C=C/c2ccc3n2[B-](F)(F)[N+]2=C(c4cccs4)C=CC2=C3)cc1 | 100 | 7.59 | 61.7 | 0.933 | 22.4 | 0.427 | 41.7 | – | – | – | 63.5
C=CCc1ccccc1OCC(O)CNC(C)C (stereo not drawn) | – | – | – | – | – | – | – | – | – | – | 62.4
CC(C)NCC(O)COc1cccc2[nH]ccc12 (stereo not drawn) | – | – | – | – | – | – | – | – | – | – | 85.2
O=C(CCCCCNC(=O)COc1ccc(/C=C/c2ccc3n2[B-](F)(F)[N+]2=C(c4cccs4)C=CC2=C3)cc1)NCCNCC(O)COc1cccc2ccccc12 (racemic) | 93.3 | 75.9 | 63.1 | 2.75 | 89.1 | 2.57 | 355 | – | – | – | –
O=C(CCCCCNC(=O)COc1ccc(/C=C/c2ccc3n2[B-](F)(F)[N+]2=C(c4cccs4)C=CC2=C3)cc1)NCCCCNCC(O)COc1cccc2ccccc12 (racemic) | 105 | 30.9 | 79.4 | 1.35 | 56.2 | 0.741 | 240 | – | – | – | –
O=C(CCCCCNC(=O)COc1ccc(/C=C/c2ccc3n2[B-](F)(F)[N+]2=C(c4cccs4)C=CC2=C3)cc1)NCCCCCCCCNCC(O)COc1cccc2ccccc12 (racemic) | 77.6 | 219 | 115 | 5.75 | – | 2.51 | < 1000 | – | – | – | –
O=C(CCCCCNC(=O)COc1ccc(/C=C/c2ccc3n2[B-](F)(F)[N+]2=C(c4cccs4)C=CC2=C3)cc1)NCCOCCOCCNCC(O)COc1cccc2ccccc12 (racemic) | 295 | 41.7 | 57.5 | 3.31 | 72.4 | 0.437 | 112 | – | – | – | –
C=CCc1ccccc1OCC(O)CNCCNC(=O)CCCCCNC(=O)COc1ccc(/C=C/c2ccc3n2[B-](F)(F)[N+]2=C(c4cccs4)C=CC2=C3)cc1 (racemic) | 46.8 | 43.7 | 23.4 | 2.34 | 55 | 1.58 | 120 | – | – | – | 60.6
C=CCc1ccccc1OCC(O)CNCCOCCOCCNC(=O)CCCCCNC(=O)COc1ccc(/C=C/c2ccc3n2[B-](F)(F)[N+]2=C(c4cccs4)C=CC2=C3)cc1 (racemic) | 81.3 | 17.4 | 57.5 | 1.23 | 31.6 | 0.617 | 77.6 | – | – | – | 49.6
O=C(CCCCCNC(=O)COc1ccc(/C=C/c2ccc3n2[B-](F)(F)[N+]2=C(c4cccs4)C=CC2=C3)cc1)NCCNCC(O)COc1cccc2[nH]ccc12 (racemic) | 331 | 302 | 178 | 46.8 | 871 | 30.2 | < 1000 | – | – | – | 49.4
O=C(CCCCCNC(=O)COc1ccc(/C=C/c2ccc3n2[B-](F)(F)[N+]2=C(c4cccs4)C=CC2=C3)cc1)NCCOCCOCCNCC(O)COc1cccc2[nH]ccc12 (racemic) | 380 | 38 | 288 | 11 | 97.7 | 7.24 | < 1000 | – | – | – | 53.2
